Assay results as given in ChEMBL document CHEMBL1240487, “Discovery of a potent, selective, and orally bioavailable pyridinyl-pyrimidine phthalazine aurora kinase inhibitor” (J Med Chem, 2010).
≈ marks a conversion by molar mass, not a printed value. Calls of active or inactive are those of the source. No cut-off for these calls is given here.

Assays:
[1] = Clearance in Sprague-Dawley rat at 0.5 mg/kg, iv and 2 mg/kg, po; type: ADME, organism-based; conditions: in vivo
[2] = Intrinsic clearance in rat liver microsomes at 1 uM after up to 40 mins; type: ADME, Microsome
[3] = Aqueous equilibrium solubility of the compound in 0.01N HCL; type: physicochemical
[4] = target: T1, Aurora kinase A/Targeting protein for Xklp2 (Homo sapiens, UniProt O14965); test: Inhibition of Aurora A/TPX2 (1-43) by HTRF assay; type: protein-complex assay
T1 sequence (O14965 whole entry): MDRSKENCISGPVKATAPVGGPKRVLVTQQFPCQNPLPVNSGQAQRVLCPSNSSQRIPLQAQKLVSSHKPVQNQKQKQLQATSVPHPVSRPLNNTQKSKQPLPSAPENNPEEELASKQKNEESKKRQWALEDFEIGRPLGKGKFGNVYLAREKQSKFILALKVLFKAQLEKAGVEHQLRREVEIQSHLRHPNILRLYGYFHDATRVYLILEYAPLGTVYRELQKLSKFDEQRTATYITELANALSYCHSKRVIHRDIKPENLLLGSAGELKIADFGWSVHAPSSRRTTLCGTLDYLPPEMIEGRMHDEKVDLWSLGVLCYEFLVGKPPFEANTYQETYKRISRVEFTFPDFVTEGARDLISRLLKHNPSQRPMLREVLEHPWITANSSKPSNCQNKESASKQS
T1 sequence (Q9ULW0 whole entry): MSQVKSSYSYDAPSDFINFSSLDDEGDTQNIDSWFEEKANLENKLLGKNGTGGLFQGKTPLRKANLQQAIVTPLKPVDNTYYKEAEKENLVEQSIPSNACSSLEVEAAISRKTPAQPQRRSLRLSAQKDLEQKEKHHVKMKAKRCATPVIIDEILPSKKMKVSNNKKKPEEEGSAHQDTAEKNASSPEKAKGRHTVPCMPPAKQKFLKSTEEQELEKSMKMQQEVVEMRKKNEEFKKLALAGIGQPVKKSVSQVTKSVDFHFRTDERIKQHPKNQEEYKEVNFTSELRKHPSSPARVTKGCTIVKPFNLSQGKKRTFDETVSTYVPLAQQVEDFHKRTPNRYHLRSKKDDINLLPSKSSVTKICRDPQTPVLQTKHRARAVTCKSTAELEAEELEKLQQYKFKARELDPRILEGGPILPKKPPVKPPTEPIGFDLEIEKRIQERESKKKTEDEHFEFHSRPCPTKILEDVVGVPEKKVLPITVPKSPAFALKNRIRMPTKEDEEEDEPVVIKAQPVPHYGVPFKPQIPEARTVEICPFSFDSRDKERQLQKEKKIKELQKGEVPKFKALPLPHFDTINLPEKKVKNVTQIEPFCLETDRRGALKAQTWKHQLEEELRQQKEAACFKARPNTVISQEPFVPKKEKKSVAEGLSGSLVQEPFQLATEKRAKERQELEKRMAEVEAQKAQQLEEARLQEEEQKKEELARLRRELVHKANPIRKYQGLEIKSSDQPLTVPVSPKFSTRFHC
Procedure, shortened: (§1)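 Enzyme inhibition was run with ATP at its Km for each kinase. Values are averages of at least two determinations.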

[5] = target: T2, Aurora kinase B (Homo sapiens, UniProt Q96GD4); test: Inhibition of Aurora B by HTRF assay; procedure, shortened: as §1
T2 sequence (Q96GD4 whole entry): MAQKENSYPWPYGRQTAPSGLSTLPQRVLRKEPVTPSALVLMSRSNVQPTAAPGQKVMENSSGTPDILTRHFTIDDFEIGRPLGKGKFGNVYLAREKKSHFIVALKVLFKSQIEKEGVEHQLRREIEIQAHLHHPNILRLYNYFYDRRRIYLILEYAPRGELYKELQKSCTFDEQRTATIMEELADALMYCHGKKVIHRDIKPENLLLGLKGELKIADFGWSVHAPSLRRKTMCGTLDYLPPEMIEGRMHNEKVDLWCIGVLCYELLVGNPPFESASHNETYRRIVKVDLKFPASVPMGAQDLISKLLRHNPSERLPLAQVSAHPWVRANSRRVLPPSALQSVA

[6] = Oral bioavailability in Sprague-Dawley rat at 2 mg/kg; type: ADME, organism-based; conditions: in vivo
[7] = target: T2, Aurora kinase B; test: Inhibition of aurora B autophosphorylation in human HeLa cells at 1 uM after 3 hrs by Western blotting

| IC50 [4] [nM] | IC50 [5] [nM] | SMILES | further results |
| --- | --- | --- | --- |
| 62 | 17 | CNc1nccc(-c2cccnc2Oc2ccc(NC(=O)c3ccccc3Nc3ccccc3)cc2C)n1 |  |
| 1540 | 56 | CNc1nccc(-c2cccnc2Oc2ccc(NC(=O)c3ccccc3Oc3ccccc3)cc2C)n1 |  |
| 149 | 22 | CNc1nccc(-c2cccnc2Oc2ccc(Nc3nnc(-c4ccccc4)c4ccccc34)cc2)n1 | solubility thermodynamic [3]: 159 µg/mL (≈ 320 µM) |
| > 1000 | 110 | CNc1nccc(-c2cccnc2Oc2ccc(NC(=O)c3ccccc3Nc3ccccc3)c(C)c2)n1 |  |
|  | 542 | CNc1nccc(-c2cccnc2Oc2ccc(NC(=O)c3ccc(Oc4ccccc4)cc3)cc2C)n1 |  |

The remaining lines, values behind:

| SMILES | IC50 [4] [nM] | IC50 [5] [nM] | further results |
| --- | --- | --- | --- |
| CNc1nccc(-c2cccnc2Oc2ccc(NC(=O)c3ccccc3Nc3ccc(F)cc3)cc2)n1 |  |  | clearance [1]: 26.7 mL/min/kg; microsomal CLint at 1 µM [2]: 467 µL/min/mg; solubility thermodynamic [3]: 23 µg/mL (≈ 45.4 µM) |
| CNc1nccc(-c2cccnc2Oc2ccc(NC(=O)c3ccccc3Cl)cc2C)n1 | > 25000 | > 25000 |  |
| CNc1nccc(-c2cccnc2Oc2ccc(NC(=O)c3cc(F)ccc3Nc3ccccc3)cc2)n1 |  |  | clearance [1]: 14.5 mL/min/kg; bioavailability [6]: < 1%; microsomal CLint at 1 µM [2]: 338 µL/min/mg; solubility thermodynamic [3]: 16 µg/mL (≈ 31.6 µM) |
| CNc1nccc(-c2cccnc2Oc2ccc(NC(=O)c3cccc(Cl)c3)cc2C)n1 | 1550 | 430 |  |
| CCN(CCCOc1ccc2c(Nc3cc(CC(=O)Nc4cccc(F)c4)[nH]n3)ncnc2c1)CCOP(=O)(O)O |  |  | Activity [7]: Active |
| CNc1nccc(-c2cccnc2Oc2ccc(NC(=O)c3ccc(Cl)cc3)cc2C)n1 | 2340 | 335 |  |
| CNc1nccc(-c2cccnc2Oc2ccc(NC(=O)c3cccc(Oc4ccccc4)c3)cc2C)n1 | 964 | 251 |  |
